Screening data from PubChem BioAssay.
The list is not random: actives were taken first. Their share in the collection is about 4.1%.
XBP1 UPR activ – activators of adaptive arm of unfolded protein response (XBP1); CHO-XBP1 luciferase reporter, IRE1-XBP1 UPR activation, luminescence; percent of tunicamycin response, DMSO as zero; activation, % at 20 µM; actives 0.33% (n = 330,000); AID 463104;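 active = versus positive control, 20 µM dose yields 30% or more activation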;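 note: 100% = tunicamycin at 10 µg/mL and 0% = DMSO only wells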
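Signal: luciferase luminescence; Assay system: CHO-XBP1 luciferase reporter cells; Amount: one thousand reporter cells per well; Dosing: 20 µM single concentration, DMSO 1%; Benchmarks: high control tunicamycin 10 µg/mL final, low control DMSO vehicle only; Schedule: 6 h compound exposure at 37 °C, 5% CO2; Evaluation: percent activation relative to tunicamycin reference.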
CHOP UPR activ – activators of apoptotic arm of unfolded protein response (CHOP) | actives 0.34% (n = 330,000) | AID 449763 | CHO-CHOP luciferase reporter, UPR activation, luminescence; percent of tunicamycin response over DMSO baseline | activation, % at 10 µM;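 active = at 10 µM dose, activation of 40% or more, normalized to positive control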;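 note: 100% = tunicamycin at 10 µg/mL and 0% = DMSO alone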
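Test system: CHO CHOP reporter cells. Input: 500 CHO-CHOP cells per well. Medium: F12 with 10% FBS. Technique: luciferase luminescence. Measure: percent activation relative to tunicamycin control. Dosing: 10 µM compound, 0.5% DMSO. Timing: 16-18 h cell attachment, then 6 h compound exposure, 37 °C.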
Mdm2-MdmX inh – human Mdm2/MdmX binding inhibition | SaOS-2 split-luciferase Mdm2/MdmX complementation, luminescence | inhibition, % at 8 µM | AID 485346 | actives 3% (n = 330,000);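 active = inhibition of at least 50% at 8 µM in the primary screen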
UBC13 polyUb – blocks human UBC13 polyubiquitin chain formation. actives 0.47% (n = 330,000). inhibition, % at 20 µM. TR-FRET; in the data active = inhibition above about 45%, passing the limit was not always enough; inconclusive = no clear call, values can overlap the other calls
Apaf1 inhib – blocks human Apaf-1 apoptosome activity; actives 0.71% (n = 330,000); AID 489030; reconstituted apoptosome caspase-3 activity, DEVD-Rh110 fluorescence; O14727; inhibition, % at 20 µM; active = inhibition of at least 40% at 20 µM;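 note: plate controls were DMSO wells for no effect and DEVD-CHO caspase inhibitor wells for full effect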
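Material: reconstituted apoptosome with Apaf-1, cytochrome c, caspase-9, procaspase-3, dATP. Technique: Rh110 fluorescence intensity. Buffer or medium: pH 7.5 Hepes buffer with CHAPS, BSA, DTT. Times: 30 min plus 50 min, RT.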
Mdm2-MdmX conf – confirmation of human Mdm2/MdmX interaction inhibitors; shares compounds with Mdm2-MdmX inh; AID 489028; inhibition, % at 8 µM; actives 55% (n = 10,000); Mdm2-MdmX binding, luminescent assay; in the data active = inhibition above about 40%
Full FLuc ctr – full-length luciferase inhibition in Mdm2/MdmX counter-screen; inhibition, % at 8 µM; SaOS-2 full-length luciferase counterscreen, luminescence; actives 77% (n = 6,200); shares compounds with Mdm2-MdmX inh;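 active = mean inhibition at 8 µM reaching about 37%, which flags the compound as non-specific, limit read from the data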;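 note: p53-null SaOS-2 cells with luciferase driven by a doxycycline-inducible promoter; compound on cells about two nights before reading with doxycycline added after day one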
* = called active by the depositor; ? = inconclusive; / = no result shown.

SMILES	XBP1 UPR activ	CHOP UPR activ	Mdm2-MdmX inh	UBC13 polyUb	Apaf1 inhib	Mdm2-MdmX conf	Full FLuc ctr
Cc1ccc2nc(NC(=O)/C=C/c3ccc4c(c3)OCO4)sc2c1	7	12	78*	-2	-11	22	/
CC1CCc2nc(N)c(C#N)c(-c3cccnc3)c2C1 (configuration not stated)	3	-2	84*	7	1	79*	21
COc1ccc(-c2cc3nc(C)n(N)c(=O)c3s2)cc1	-10	-10	89*	12	-19	88*	56*
CC[C@H](C)NC(=O)c1ccc(Cn2c(=S)[nH]c3c([nH]c4ccc(OC)cc43)c2=O)cc1	-1	-2	15	-15	5	/	/
COC(=O)Nc1sccc1C(=O)Nc1sccc1C(=O)OC	0	0	61*	3	-13	12	/
CCN(CC)c1ncnc2ccc(Br)cc12	1	2	58*	41	-1	52*	38*
O=C(/C=C/c1cccnc1)c1ccc([N+](=O)[O-])cc1	-4	-1	36	4	4	/	/
CC1CCC(C(C)C)C(OC(=O)CSc2nc(N)cc(=O)[nH]2)C1 (configuration not stated)	0	-2	-3	-6	9	/	/
COc1ccc(CCNC(=O)c2nnn(-c3ccc4c(c3)OCCO4)c2N)cc1OC	-3	-4	80*	6	4	79*	38*
O=C(CCl)N(c1ccccc1)c1c[nH]c2ccccc12	-10	0	100*	0	7	99*	52*
CCOC(=O)c1ccc2c(c1)nc(COc1ccc(OC)cc1)n2CC	-4	-2	9	13	1	/	/
O=S(=O)(c1ccc2nc(N3CCN(c4ccccc4)CC3)ccc2c1)N1CCCCC1	12	7	42	20	-1	/	/
Cn1ccnc1C(=O)c1cc(SCC(=O)NC2CC2)nc2ccccc12	3	2	13	-14	-1	/	/
Oc1cccc2ccc(/C=C/c3ccccc3Br)nc12	8	18	-12	-38	15	/	/
CS(=O)(=O)N(CC(=O)O)Cc1cccc(CN(CC(=O)O)S(C)(=O)=O)c1	-1	-2	-10	-2	-1	/	/
COc1ccc(/C=C2\SC(=S)N(CC(=O)N3CCN(C)CC3)C2=O)cc1	-1	2	20	-9	19	/	/
CCC1(CC)Cc2ccccc2-c2nc(NN)[nH]c(=O)c21	-3	0	-20	2	-11	/	/
CCOc1ccc2nc(NC(=O)c3ccccn3)sc2c1	-7	14	76*	-11	-8	76*	42*
Cc1ccc(NC(=O)CN2C(=O)c3ccccc3S2(=O)=O)c(C)c1	-3	0	16	5	1	/	/
Cc1ccc(C(=O)C[n+]2cc(-c3ccc(C)cc3)n3c2CCCCC3)cc1	2	2	53*	-1	1	54*	48*
COc1cccc(NC(=O)C2CCN(C(=O)NC3CCCCC3)CC2)c1	-1	0	-19	3	-5	/	/
C(=C\c1ccccc1)/C=N/Nc1nc(N2CCCCC2)nc(N2CCCCC2)n1	7	1	57*	-1	0	16	/
COc1ccc(OCc2cc(C(=O)NC3Cc4ccccc4C3)no2)c(Cl)c1	-2	0	52*	2	9	70*	72*
Cc1cc(C)n(-c2ccc(C(=O)OCC(=O)Nc3ccc(Cl)cc3[N+](=O)[O-])cc2)n1	0	1	2	-5	23	/	/
Cc1nn(C)c2ncc(C(=O)c3ccccc3O)cc12	-2	3	13	0	10	/	/
SMILES	XBP1 UPR activ	CHOP UPR activ	Mdm2-MdmX inh	UBC13 polyUb	Apaf1 inhib	Mdm2-MdmX conf	Full FLuc ctr
Cn1nnnc1Sc1ncnc2scc(-c3ccccc3Cl)c12	2	1	68*	4	8	59*	21
COc1ccc(NC(=O)c2cccc3c2C(=O)c2ccc(-c4ccc(F)cc4OCc4ccccc4)cc2S3(=O)=O)cc1	0	3	78*	-15	2	31	/
CCOc1cc(N2CCOCC2)c(OCC)cc1NC(=O)c1nn(CC)c(=O)c2ccccc12	3	11	86*	-4	31	49*	87*
COC(=O)c1cc(S(=O)(=O)C(C)C)c(S(C)=O)s1 (configuration not stated)	-6	2	51*	-5	-7	36	39*
O=C(CSc1ccc(-c2ccc3c(c2)OCO3)nn1)Nc1nccs1	3	3	89*	2	-45	16	/
OC(c1cc(C(F)(F)F)nc2c(Cl)cc(Cl)cc12)C1CCCCN1 (configuration not stated)	2	3	68*	7	8	42*	48*
FC(F)(F)c1cnc(NNC(=S)Nc2ccc(Cl)cc2)c(Cl)c1	2	6	90*	-27	-4	67*	23
O=[N+]([O-])c1ccc(Oc2cccc(F)c2)c2ccncc12	0	-2	58*	-2	9	26	/
Cc1cccc(/C(N)=N/OC(=O)N2c3ccccc3Sc3ccccc32)c1	1	1	64*	7	17	1	/
CC(C)S(=O)(=O)c1cnc(-c2cccnc2)nc1N	-2	-2	6	2	-3	/	/
CCN(c1ccccc1)S(=O)(=O)c1ccc(Cl)c(NC(=O)CSc2ncn[nH]2)c1	-3	-2	36	-7	1	/	/
CCN1C(=O)NC(c2cc(Br)ccc2OC)C(C(=O)OC)=C1C (configuration not stated)	-4	0	7	4	9	/	/
O=S(=O)(c1ccc(N2CCC(c3ccc(Cl)cc3)=N2)cc1)N(CCO)CCO	4	1	18	24	19	/	/
CC(/C=C1\SC(=S)N(CCC(=O)Nc2nc(C)cs2)C1=O)=C\c1ccccc1	-3	5	-17	-5	-11	/	/
CC(=O)Nc1nnc(SCC(=O)Nc2ccc(N3CCOCC3)c(Cl)c2)s1	3	2	59*	-5	3	1	/
